A selection: hits, their analogues and other compounds. The true share with any hit is near 3.5%.
MrgX1 antag – antagonists of human MrgX1 receptor, primary screen, HEK293 cells, Fluo-4 calcium flux | hit rate 1.3% among 310,000 | Mas-related G-protein coupled receptor member X1 (Homo sapiens), Q96LB2 | B-score at 10 µM | BAM8-22 antagonism; hits give low values | AID 588676, 2011;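 active = calcium-response B-score plate-corrected more than 3 library SD below zero, starting fluorescence within 5 deviations, no agonist response on first addition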;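 note: peak minus trough fluorescence over baseline after final BAM8-22 challenge near maximal dose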
Target sequence (Q96LB2 whole entry, looked up): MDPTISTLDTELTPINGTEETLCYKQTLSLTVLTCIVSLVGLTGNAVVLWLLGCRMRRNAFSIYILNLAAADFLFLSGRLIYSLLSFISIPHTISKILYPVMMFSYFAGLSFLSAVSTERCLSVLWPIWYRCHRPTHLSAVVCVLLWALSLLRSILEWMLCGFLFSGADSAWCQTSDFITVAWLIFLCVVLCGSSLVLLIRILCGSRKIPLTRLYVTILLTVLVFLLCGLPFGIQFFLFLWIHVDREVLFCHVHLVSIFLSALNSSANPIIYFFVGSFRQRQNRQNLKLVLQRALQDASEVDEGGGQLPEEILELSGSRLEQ
MrgX1 agonist – agonists of human MrgX1 receptor, primary screen, HEK293 cells, Fluo-4 calcium flux. Mas-related G-protein coupled receptor member X1 (Homo sapiens), Q96LB2. Fluo-4 calcium fluorescence, agonist mode; hits give high values. B-score at 10 µM. hit rate 0.44% among 310,000. AID 588627, 2011;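 active = calcium response B-score plate-corrected fluorescence ratio at least 3 library SD, with starting fluorescence B-score inside 5 SD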
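Material: MrgX1-expressing HEK293 cells; input: 15,000 cells per well; doses: test compound given as first of three sequential additions; schedule: overnight plating before 1 h dye loading; technique: Fluo-4 NW calcium-flux fluorescence, kinetic read; evaluation: baseline-normalised fluorescence change ratio, B-scored; control set: plate-wise positive and negative controls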
RGS4 block – RGS4 inhibitors, primary screen, cell-based, HEK293 M3R inducible RGS4, calcium flux; Regulator of G-protein signaling 4 (Homo sapiens), P49798; Fluo-4 calcium flux; hits give high values; triggered by carbachol at its EC20; B-score at 10 µM; hit rate 0.45% among 310,000;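 active = B-score, a plate-corrected calcium signal, over three deviations above library mean, with baseline fluorescence within five deviations of library mean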;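 note: RGS4 expression induced by doxycycline in cells with stable M3 receptor; B-score is computed from the integrated fluorescence ratio over baseline after carbachol; higher B-score means a larger calcium signal and so more RGS4 inhibition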
Target sequence (P49798 whole entry, looked up): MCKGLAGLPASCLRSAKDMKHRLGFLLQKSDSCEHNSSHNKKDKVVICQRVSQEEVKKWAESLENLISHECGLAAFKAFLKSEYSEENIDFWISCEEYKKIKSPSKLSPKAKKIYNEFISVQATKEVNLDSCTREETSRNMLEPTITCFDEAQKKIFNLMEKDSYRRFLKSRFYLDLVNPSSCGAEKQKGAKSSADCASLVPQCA
MrgX1 PAM – positive allosteric modulators of MrgX1, primary screen, HEK293 cells, Fluo-4 calcium flux; B-score at 10 µM; FDSS; hits give high values; hit rate 0.63% among 310,000; Mas-related G-protein coupled receptor member X1 (Homo sapiens), Q96LB2;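 active = plate-corrected calcium response at least 3 library SD above typical, normal starting fluorescence, not activating the receptor alone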;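 note: compound read alongside a low EC10 to EC30 dose of BAM8-22 agonist; peak minus trough fluorescence over baseline measured at the second addition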
RGS4 act – RGS4 potentiators or activators, primary screen, cell-based, HEK293 M3R inducible RGS4, calcium flux. AID 463111, 2010. B-score at 10 µM. hit rate 0.92% among 310,000. carbachol calcium flux Fluo4; hits give low values;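 active = B-score of the integrated calcium signal more than 4 SD below the library mean, with starting fluorescence not abnormally high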;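 note: negative B-score means reduced calcium response which marks RGS4 activation or potentiation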
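Detection: kinetic calcium fluorescence imaging with Fluo4-AM dye, 2 µM / Material: HEK293 cells with stable M3R and inducible RGS4 / Schedule: recording 10 s baseline at 1 Hz, 100 s post-agonist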
MrgX1 ant reconf – MrgX1 receptor antagonists, duplicate retest, confirmation, HEK293 cells, Fluo-4 calcium flux | shares compounds with MrgX1 antag | BAM8-22 calcium flux; hits give low values | remaining BAM8-22 calcium response % of control (hits give low values), % at 10 µM | hit rate 19% among 2,300 | AID 602420, 2012;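 active = remaining agonist calcium response no higher than 100% minus 3 SD of agonist-only control wells, with starting fluorescence near control levels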;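 note: agonist BAM8-22 given at a near maximal EC90 to ECmax level; peak minus minimum fluorescence divided by baseline after agonist addition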
HEK293 Ca flux – nonspecific calcium signal in parental HEK293, confirmation, counter-screen for MrgX1 antagonist project, parental HEK293 cells, Fluo-4 calcium flux. shares compounds with MrgX1 antag. Fluo-4 calcium fluorescence, FDSS. fluorescence ratio F(max-min)/F0 at 10 µM. hit rate 2% among 4,000;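 active = duplicate-averaged calcium fluorescence ratio at least three times the standard deviation of buffer wells, a nonspecific response in parental cells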
HEK293 Ca counter – calcium response in parental HEK293 cells, primary screen, counter-screen for MrgX1 allosteric activator project, cell-based, Fluo-4 calcium flux, duplicate. shares compounds with MrgX1 antag. Fluo-4 fluorescence ratio; hits give high values. fluorescence ratio F(max-min)/F0 at 10 µM. hit rate 0.4% among 4,000. AID 624114, 2012;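 active = calcium fluorescence ratio, averaged over duplicates, at least 3 SD of the buffer-well ratio, meaning a nonspecific response in receptor-free cells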;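 note: untransfected parental HEK293 lacking MrgX1 used as counterscreen for MrgX1 allosteric activators; fluorescence change taken during the second addition on a kinetic imager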
HEK293 Ca cntr2 – calcium response in parental HEK293 cells, primary screen, counter-screen for MrgX1 agonist project, cell-based, Fluo-4 calcium flux, duplicate, agonist mode | shares compounds with MrgX1 antag | Fluo-4 calcium fluorescence (FDSS); hits give high values | fluorescence ratio F(max-min)/F0 at 10 µM | hit rate 8.7% among 4,000;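 active = calcium fluorescence ratio at least three times the spread of buffer wells, meaning a non-specific response in parental cells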
* hit, by the source's call; i = inactive; . = no result given.

SMILES	MrgX1 antag	MrgX1 agonist	RGS4 block	MrgX1 PAM	RGS4 act	MrgX1 ant reconf	HEK293 Ca flux	HEK293 Ca counter	HEK293 Ca cntr2
Nc1c(-c2cccc(Cl)c2)cnn1-c1cccc(C(F)(F)F)c1	i	i	i	i	i	.	.	.	.
CC(=O)Nc1ccc(NC(=S)Nc2ccc(Br)cc2)cc1	i	i	i	i	i	.	.	.	.
COc1ccc(/C=C2\SC(=Nc3ccccc3)NC2=O)cc1	i	i	i	i	i	.	.	.	.
Cc1ccc(S(=O)(=O)N(CC(=O)NC2CC2)c2ccc(C)c(Cl)c2)cc1	-5*	i	i	i	i	i	i	i	i
CCNC(=S)Nc1cccc(S(=O)(=O)NC2=NCCC2)c1	i	i	i	i	i	.	.	.	.
CCCCC1C(C#N)=C(C)NC2=C1C(=O)CC(C)(C)C2 (stereo not drawn)	i	i	i	i	i	.	.	.	.
O=C(Nc1cccc(F)c1)Nc1ccnn1C1CCN(C(=O)c2cscn2)CC1	-7.3*	i	i	i	i	i	i	i	i
CC(C)c1c(C(=O)N/N=C/C=C/c2ccccc2)nnn1-c1nonc1N	i	i	i	i	i	.	.	.	.
CS(=O)(=O)c1ccc(S(=O)CC(=O)Oc2ccc(Cl)cc2)c([N+](=O)[O-])c1 (stereo not drawn)	i	i	i	i	i	.	.	.	.
O=C(O)c1ccc2c(c1)C(=O)N(c1cccc(S(=O)(=O)Nc3cccc(C(F)(F)F)c3)c1)C2=O	i	i	i	i	i	.	.	.	.
CCOC(=O)c1ccc(Cl)c(NC(=O)c2ccc(-c3ccccc3)cc2)c1	i	i	i	i	i	.	.	.	.
Cc1cccc(NC(=O)CCN2CCN(C/C=C/c3ccccc3)CC2)c1	-6.1*	i	i	i	i	i	i	i	i
CC(=O)Oc1ccc2cc(-c3ccccc3)c(=O)oc2c1	i	i	i	i	i	.	.	.	.
O=[N+]([O-])c1ccc(NC2CCCC2)cc1	i	i	i	i	i	.	.	.	.
COc1ccc(-n2c(SCC(=O)Nc3cc(C)on3)nc3c(c2=O)SCC3)cc1	-4.6*	i	i	i	i	i	i	i	i
C/C(=N\NC(=S)NCCc1ccccc1)c1ccc(O)cc1O	i	i	i	i	i	.	.	.	.
CCCN(C(=O)CSCC(=O)Nc1ccc(OC)cc1)c1c(N)n(Cc2ccccc2)c(=O)[nH]c1=O	i	i	i	i	i	.	.	.	.
Cc1ccnc(N2CCC(C(=O)Nc3cccc(C(F)(F)F)c3)CC2)n1	-4.8*	i	i	i	i	i	i	i	i
Cc1ccc(Nc2nnc(SCc3cc(=O)n4ccsc4n3)s2)c(C)c1	-7*	i	i	i	i	i	i	i	i
CC(=O)c1ccc(N2CCN(C(C)C(=O)NC3CCCc4ccccc43)CC2)cc1 (stereo not drawn)	i	i	i	i	i	.	.	.	.
COC(=O)C(Cc1c[nH]c2ccccc12)N1CCS(=O)(=O)CC1 (stereo not drawn)	-5.7*	i	i	i	i	i	i	i	i
O=C(O)[C@H](Cc1ccccc1)N1C(=O)c2c(Cl)c(Cl)c(Cl)c(Cl)c2C1=O	-8.6*	i	i	i	i	i	i	i	i
Cc1cc(C(=O)NC(C)c2ccccc2)c2cc(F)ccc2n1 (stereo not drawn)	-5.4*	i	i	i	i	i	i	i	i
CC(C)/C=C/CN1CCN(CCCc2ccccc2)C(CCO)C1 (stereo not drawn)	i	i	i	i	i	.	.	.	.
C=CCn1c(CC(=O)OC)csc1=Nc1ccc(C(C)=O)cc1	-5.2*	i	i	i	i	i	i	i	i
SMILES	MrgX1 antag	MrgX1 agonist	RGS4 block	MrgX1 PAM	RGS4 act	MrgX1 ant reconf	HEK293 Ca flux	HEK293 Ca counter	HEK293 Ca cntr2
COc1ccc(C(=O)N(c2ccc(OC)cc2)S(=O)(=O)c2cccs2)cc1	-4.9*	i	i	i	i	i	i	i	i
O=C(c1cn(CC(=O)N2CCCCC2)c2ccccc12)C1CC1	-5*	i	i	i	i	i	i	i	i
COc1ccc(C(=O)NCCCNC(=O)c2cccnc2)cc1Br	i	i	i	i	i	.	.	.	.
COc1cccc(NC(=O)c2nc(S(C)(=O)=O)ncc2Cl)c1	-5.5*	i	i	i	i	i	i	i	i
Cc1ccc(NS(=O)(=O)c2ccc(N3C(=O)CCC3=O)cc2)cc1	-5.4*	i	i	i	i	i	i	i	i
COC(=O)[C@@H](NC(=O)c1ccc2c(c1)S(=O)(=O)c1ccccc1C2=O)C(C)C	-4.7*	i	i	i	i	i	i	i	i
Cc1nc2ccc(NC(=O)Cc3ccc4c(c3)OCCO4)cc2s1	-6.8*	i	i	i	i	i	i	i	i
COc1ccccc1NC(=O)COc1coc(CN2CCN(c3ccccc3)CC2)cc1=O	i	i	i	i	i	.	.	.	.
O=C(CCc1ccccn1)N1CCCC(N2CCN(c3cccc(C(F)(F)F)c3)CC2)C1 (stereo not drawn)	i	i	i	i	i	.	.	.	.
COCc1ccc(CN2CCC(C(=O)Nc3cccc(-c4cscn4)c3)CC2)o1	i	i	i	i	i	.	.	.	.
O=C(Nc1nnc(CC2=CCCCC2)s1)Nc1ccccc1F	i	i	i	i	i	.	.	.	.
O=C(O)c1ccc(Br)c(S(=O)(=O)N2CCCC2)c1	-5.6*	i	i	i	i	i	i	i	i

Screening data as filed in PubChem.
